System: HEK-293T
Assay: Multiplex assay against HEK293T
Assay type: toxicity, cell-based
Conditions: human
How it was run: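 Cells stained live at seeding with Hoechst33342, BioTracker Green Microtubule Cytoskeleton Dye, MitoTracker Red and Annexin V Alexa Fluor 680 were imaged on a CQ1 microscope at 37°C and 5% CO2 after compound addition. Their classification by CellPathfinder machine-learning gating ran from Hoechst high-intensity objects versus normal cells, to healthy, pyknosed or fragmented nuclei among normal cells, to mitotic or apoptotic among pyknosed cells. Tubulin, mitochondrial-mass and membrane-permeability phenotypes are per cents of healthy-nucleus cells.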

[1] = 12 h, 1 µM, compound concentration 1 uM, replicate 1
[2] = 12 h, 1 µM, compound concentration 1 uM, replicate 2
[3] = 12 h, 10 µM, compound concentration 10 uM, replicate 1
[4] = 12 h, 10 µM, compound concentration 10 uM, replicate 2
[5] = 24 h, 1 µM, compound concentration 1 uM, replicate 1
[6] = 24 h, 1 µM, compound concentration 1 uM, replicate 2
[7] = 24 h, 10 µM, compound concentration 10 uM, replicate 1
[8] = 24 h, 10 µM, compound concentration 10 uM, replicate 2
[9] = 48 h, 1 µM, compound concentration 1 uM, replicate 1
[10] = 48 h, 1 µM, compound concentration 1 uM, replicate 2
[11] = 48 h, 10 µM, compound concentration 10 uM, replicate 1
[12] = 48 h, 10 µM, compound concentration 10 uM, replicate 2

Cc1ccc(/C(=C\CN2CCCC2)c2ccccn2)cc1 [TRIPROLIDINE]
Population Apoptotic (%) [1]: 34%
Population Fragmented Nuclei (%) [1]: 6%
Population Healthy Nuclei (%) [1]: 83%
Population Hoechst High Intensity Objects (%) [1]: 7%
Population Membrane Permeable-Phenotype (%) [1]: 0%
Population Mitochondria Different-Phenotype (%) [1]: 45%
Population Mitotic Cells (%) [1]: 65%
Population Normal (%) [1]: 92%
Population Pyknosed Nuclei (%) [1]: 9%
Population Tubulin-Different-Phenotype (%) [1]: 24%
Total Cell Count [1]: 424
Population Apoptotic (%) [2]: 50%
Population Fragmented Nuclei (%) [2]: 3%
Population Healthy Nuclei (%) [2]: 84%
Population Hoechst High Intensity Objects (%) [2]: 5%
Population Mitochondria Different-Phenotype (%) [2]: 55%
Population Mitotic Cells (%) [2]: 50%
Population Normal (%) [2]: 94%
Population Pyknosed Nuclei (%) [2]: 11%
Population Tubulin-Different-Phenotype (%) [2]: 17%
Total Cell Count [2]: 446
Population Apoptotic (%) [3]: 44%
Population Fragmented Nuclei (%) [3]: 10%
Population Healthy Nuclei (%) [3]: 72%
Population Hoechst High Intensity Objects (%) [3]: 15%
Population Membrane Permeable-Phenotype (%) [3]: 0%
Population Mitochondria Different-Phenotype (%) [3]: 67%
Population Mitotic Cells (%) [3]: 56%
Population Normal (%) [3]: 84%
Population Pyknosed Nuclei (%) [3]: 16%
Population Tubulin-Different-Phenotype (%) [3]: 53%
Total Cell Count [3]: 368
Population Fragmented Nuclei (%) [4]: 6%
Population Healthy Nuclei (%) [4]: 77%
Population Hoechst High Intensity Objects (%) [4]: 8%
Population Mitochondria Different-Phenotype (%) [4]: 74%
Population Normal (%) [4]: 91%
Population Pyknosed Nuclei (%) [4]: 15%
Population Tubulin-Different-Phenotype (%) [4]: 45%
Total Cell Count [4]: 344
Population Apoptotic (%) [5]: 30%
Population Fragmented Nuclei (%) [5]: 10%
Population Healthy Nuclei (%) [5]: 78%
Population Hoechst High Intensity Objects (%) [5]: 3%
Population Membrane Permeable-Phenotype (%) [5]: 0%
Population Mitochondria Different-Phenotype (%) [5]: 27%
Population Mitotic Cells (%) [5]: 70%
Population Normal (%) [5]: 96%
Population Pyknosed Nuclei (%) [5]: 10%
Population Tubulin-Different-Phenotype (%) [5]: 18%
Total Cell Count [5]: 574
Population Fragmented Nuclei (%) [6]: 9%
Population Healthy Nuclei (%) [6]: 82%
Population Hoechst High Intensity Objects (%) [6]: 7%
Population Mitochondria Different-Phenotype (%) [6]: 34%
Population Mitotic Cells (%) [6]: 69%
Population Normal (%) [6]: 92%
Population Pyknosed Nuclei (%) [6]: 7%
Population Tubulin-Different-Phenotype (%) [6]: 9%
Total Cell Count [6]: 541
Population Apoptotic (%) [7]: 36%
Population Fragmented Nuclei (%) [7]: 8%
Population Healthy Nuclei (%) [7]: 78%
Population Hoechst High Intensity Objects (%) [7]: 9%
Population Membrane Permeable-Phenotype (%) [7]: 0%
Population Mitochondria Different-Phenotype (%) [7]: 55%
Population Mitotic Cells (%) [7]: 63%
Population Normal (%) [7]: 90%
Population Pyknosed Nuclei (%) [7]: 13%
Population Tubulin-Different-Phenotype (%) [7]: 43%
Total Cell Count [7]: 490
Population Apoptotic (%) [8]: 27%
Population Fragmented Nuclei (%) [8]: 9%
Population Healthy Nuclei (%) [8]: 80%
Population Hoechst High Intensity Objects (%) [8]: 4%
Population Mitochondria Different-Phenotype (%) [8]: 54%
Population Mitotic Cells (%) [8]: 72%
Population Normal (%) [8]: 95%
Population Pyknosed Nuclei (%) [8]: 10%
Population Tubulin-Different-Phenotype (%) [8]: 26%
Total Cell Count [8]: 464
Population Apoptotic (%) [9]: 16%
Population Fragmented Nuclei (%) [9]: 14%
Population Healthy Nuclei (%) [9]: 79%
Population Hoechst High Intensity Objects (%) [9]: 1%
Population Membrane Permeable-Phenotype (%) [9]: 2%
Population Mitochondria Different-Phenotype (%) [9]: 17%
Population Mitotic Cells (%) [9]: 83%
Population Normal (%) [9]: 98%
Population Pyknosed Nuclei (%) [9]: 6%
Population Tubulin-Different-Phenotype (%) [9]: 11%
Total Cell Count [9]: 950
Population Apoptotic (%) [10]: 37%
Population Fragmented Nuclei (%) [10]: 10%
Population Healthy Nuclei (%) [10]: 84%
Population Hoechst High Intensity Objects (%) [10]: 3%
Population Membrane Permeable-Phenotype (%) [10]: 1%
Population Mitochondria Different-Phenotype (%) [10]: 13%
Population Mitotic Cells (%) [10]: 62%
Population Normal (%) [10]: 96%
Population Pyknosed Nuclei (%) [10]: 4%
Population Tubulin-Different-Phenotype (%) [10]: 6%
Total Cell Count [10]: 837
Population Apoptotic (%) [11]: 43%
Population Fragmented Nuclei (%) [11]: 16%
Population Healthy Nuclei (%) [11]: 74%
Population Hoechst High Intensity Objects (%) [11]: 6%
Population Membrane Permeable-Phenotype (%) [11]: 0%
Population Mitochondria Different-Phenotype (%) [11]: 46%
Population Mitotic Cells (%) [11]: 56%
Population Normal (%) [11]: 93%
Population Pyknosed Nuclei (%) [11]: 9%
Population Tubulin-Different-Phenotype (%) [11]: 29%
Total Cell Count [11]: 674
Population Apoptotic (%) [12]: 33%
Population Fragmented Nuclei (%) [12]: 13%
Population Healthy Nuclei (%) [12]: 78%
Population Hoechst High Intensity Objects (%) [12]: 4%
Population Membrane Permeable-Phenotype (%) [12]: 1%
Population Mitochondria Different-Phenotype (%) [12]: 43%
Population Mitotic Cells (%) [12]: 66%
Population Normal (%) [12]: 95%
Population Pyknosed Nuclei (%) [12]: 7%
Population Tubulin-Different-Phenotype (%) [12]: 25%
Total Cell Count [12]: 644

Oc1c(CN2CCN(c3ccccn3)CC2)cc(Cl)c2cccnc12
Population Apoptotic (%) [1]: 30%
Population Fragmented Nuclei (%) [1]: 6%
Population Healthy Nuclei (%) [1]: 83%
Population Hoechst High Intensity Objects (%) [1]: 7%
Population Membrane Permeable-Phenotype (%) [1]: 0%
Population Mitochondria Different-Phenotype (%) [1]: 44%
Population Mitotic Cells (%) [1]: 70%
Population Normal (%) [1]: 92%
Population Pyknosed Nuclei (%) [1]: 10%
Population Tubulin-Different-Phenotype (%) [1]: 34%
Total Cell Count [1]: 424
Population Apoptotic (%) [2]: 45%
Population Fragmented Nuclei (%) [2]: 5%
Population Healthy Nuclei (%) [2]: 80%
Population Mitochondria Different-Phenotype (%) [2]: 59%
Population Mitotic Cells (%) [2]: 54%
Population Pyknosed Nuclei (%) [2]: 13%
Population Tubulin-Different-Phenotype (%) [2]: 20%
Total Cell Count [2]: 354
Population Apoptotic (%) [3]: 71%
Population Fragmented Nuclei (%) [3]: 16%
Population Healthy Nuclei (%) [3]: 64%
Population Hoechst High Intensity Objects (%) [3]: 11%
Population Membrane Permeable-Phenotype (%) [3]: 0%
Population Mitochondria Different-Phenotype (%) [3]: 64%
Population Mitotic Cells (%) [3]: 28%
Population Normal (%) [3]: 88%
Population Pyknosed Nuclei (%) [3]: 18%
Population Tubulin-Different-Phenotype (%) [3]: 20%
Total Cell Count [3]: 197
Population Apoptotic (%) [4]: 73%
Population Fragmented Nuclei (%) [4]: 18%
Population Healthy Nuclei (%) [4]: 69%
Population Hoechst High Intensity Objects (%) [4]: 6%
Population Mitochondria Different-Phenotype (%) [4]: 70%
Population Mitotic Cells (%) [4]: 26%
Population Normal (%) [4]: 93%
Population Pyknosed Nuclei (%) [4]: 12%
Population Tubulin-Different-Phenotype (%) [4]: 32%
Total Cell Count [4]: 327
Population Apoptotic (%) [5]: 34%
Population Fragmented Nuclei (%) [5]: 6%
Population Healthy Nuclei (%) [5]: 84%
Population Hoechst High Intensity Objects (%) [5]: 3%
Population Membrane Permeable-Phenotype (%) [5]: 0%
Population Mitochondria Different-Phenotype (%) [5]: 22%
Population Mitotic Cells (%) [5]: 65%
Population Normal (%) [5]: 96%
Population Pyknosed Nuclei (%) [5]: 9%
Population Tubulin-Different-Phenotype (%) [5]: 23%
Total Cell Count [5]: 529
Population Apoptotic (%) [6]: 33%
Population Fragmented Nuclei (%) [6]: 7%
Population Mitochondria Different-Phenotype (%) [6]: 40%
Population Mitotic Cells (%) [6]: 66%
Population Pyknosed Nuclei (%) [6]: 8%
Population Tubulin-Different-Phenotype (%) [6]: 13%
Total Cell Count [6]: 427
Population Apoptotic (%) [7]: 93%
Population Fragmented Nuclei (%) [7]: 18%
Population Healthy Nuclei (%) [7]: 65%
Population Hoechst High Intensity Objects (%) [7]: 13%
Population Membrane Permeable-Phenotype (%) [7]: 1%
Population Mitochondria Different-Phenotype (%) [7]: 65%
Population Mitotic Cells (%) [7]: 6%
Population Normal (%) [7]: 86%
Population Pyknosed Nuclei (%) [7]: 15%
Population Tubulin-Different-Phenotype (%) [7]: 19%
Total Cell Count [7]: 227
Population Apoptotic (%) [8]: 81%
Population Fragmented Nuclei (%) [8]: 21%
Population Healthy Nuclei (%) [8]: 63%
Population Hoechst High Intensity Objects (%) [8]: 7%
Population Mitochondria Different-Phenotype (%) [8]: 78%
Population Mitotic Cells (%) [8]: 18%
Population Normal (%) [8]: 92%
Population Tubulin-Different-Phenotype (%) [8]: 34%
Total Cell Count [8]: 354
Population Apoptotic (%) [9]: 29%
Population Fragmented Nuclei (%) [9]: 12%
Population Healthy Nuclei (%) [9]: 80%
Population Hoechst High Intensity Objects (%) [9]: 3%
Population Membrane Permeable-Phenotype (%) [9]: 0%
Population Mitochondria Different-Phenotype (%) [9]: 22%
Population Mitotic Cells (%) [9]: 70%
Population Normal (%) [9]: 96%
Population Pyknosed Nuclei (%) [9]: 6%
Population Tubulin-Different-Phenotype (%) [9]: 16%
Total Cell Count [9]: 689
Population Apoptotic (%) [10]: 31%
Population Fragmented Nuclei (%) [10]: 10%
Population Healthy Nuclei (%) [10]: 83%
Population Mitochondria Different-Phenotype (%) [10]: 17%
Population Mitotic Cells (%) [10]: 68%
Population Pyknosed Nuclei (%) [10]: 5%
Population Tubulin-Different-Phenotype (%) [10]: 10%
Total Cell Count [10]: 518
Population Apoptotic (%) [11]: 83%
Population Fragmented Nuclei (%) [11]: 23%
Population Healthy Nuclei (%) [11]: 44%
Population Hoechst High Intensity Objects (%) [11]: 25%
Population Membrane Permeable-Phenotype (%) [11]: 0%
Population Mitochondria Different-Phenotype (%) [11]: 60%
Population Mitotic Cells (%) [11]: 16%
Population Normal (%) [11]: 74%
Population Pyknosed Nuclei (%) [11]: 31%
Population Tubulin-Different-Phenotype (%) [11]: 30%
Total Cell Count [11]: 204
Population Apoptotic (%) [12]: 94%
Population Fragmented Nuclei (%) [12]: 28%
Population Healthy Nuclei (%) [12]: 49%
Population Hoechst High Intensity Objects (%) [12]: 14%
Population Mitochondria Different-Phenotype (%) [12]: 81%
Population Mitotic Cells (%) [12]: 5%
Population Normal (%) [12]: 85%
Population Pyknosed Nuclei (%) [12]: 22%
Population Tubulin-Different-Phenotype (%) [12]: 42%
Total Cell Count [12]: 295

Source: ChEMBL document CHEMBL5058577, “EUbOPEN Chemogenomics Library 2 (Multiplex)” (2022)
